Our source for the capsule formation values is PubChem BioAssay AID624060 (Southern Research Specialized Biocontainment Screening …, 2012).

This test relates to UPEC UTI89 capsule, orcinol assay OD572. In words: bacterial K capsule biogenesis inhibition, UTI89 – orcinol colorimetric, OD572, set 2, orthogonal assay for bacterial capsule biogenesis inhibitors, confirmation (AID 624060). Particulars: at 100 µM; active compounds read low. In outline: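 Material: Uropathogenic Escherichia coli strain UTI89 with ΔkpsM export-deficient mutant. Schedule: hydrolysis 1 h, 80 °C. Benchmarks: ΔkpsM mutant, low-capsule reference. Compound: one dose, 100 µM. Detection: orcinol colorimetry of hydrolysed, purified capsular polysaccharide, absorbance 572 nm.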

On to `CCOc1ccc(-c2cc(NC(=O)c3c(F)cccc3F)c(C(=O)O)s2)cc1`, for which the capsule formation is 21%.
